Screening data (PubChem)
Kir21 inh: inhibitors of mouse Kir2.1 inward-rectifier potassium channel. Inward rectifier potassium channel 2 (Mus musculus), P35561. actives 0.85% (n = 310,000). B-score at 10 µM. HEK293-Kir2.1, FluxOR thallium flux fluorescence; active compounds read low;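 active = fluorescence ratio B-score at or below minus 3 SD of library scores, with starting-brightness B-score within 2 SD, cut at about -4.2 in these data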;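 note: channel flux triggered by added potassium and thallium sulfate stimulus; B-score of peak minus minimum fluorescence over baseline after thallium stimulus; more negative B-score means stronger Kir2.1 block with less thallium influx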
KCNQ1 block: inhibitors of human KCNQ1 channel, primary screen, cell-based, thallium flux, high-throughput | Potassium voltage-gated channel subfamily KQT member 1 (Homo sapiens), P51787 | CHO-K1 KCNQ1, FluxOR thallium flux fluorescence; active compounds read high | B-score at 10 µM | actives 1.3% (n = 310,000);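 active = compounds whose thallium flux B-score, printed positive for inhibition, exceeds three library SD while starting fluorescence stays within three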;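 note: channel opened by potassium depolarization with thallium stimulus after 20 min compound exposure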
hERG protect: hERG rescue from dofetilide block, primary screen, cell-based, CHO-hERG, FluxOR thallium flux, dofetilide IC70; activation (rescue from dofetilide block), less the hit threshold, % at 10 µM; actives 0.51% (n = 310,000); dofetilide IC70 present;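 active = activation above the mean of controls blocked by dofetilide plus 5 SD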;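 note: thallium influx through hERG after potassium depolarization seen as dye fluorescence rise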
KCNQ1 act: potentiators or activators of KCNQ1 channel, primary screen, cell-based, thallium flux, high-throughput | Potassium voltage-gated channel subfamily KQT member 1 (Homo sapiens), P51787 | B-score at 10 µM | CHO-K1 KCNQ1, thallium flux FluxOR fluorescence; active compounds read high | actives 0.35% (n = 310,000);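 active = fluorescence ratio B-score, a plate-corrected score, at least three library SD, with initial intensity B-score within 5 SD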
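Assay system: CHO-K1 cells stably expressing KCNQ1. Medium: assay buffer for compound exposure, DMSO matched across wells. Timing: 37 °C overnight plating, 90-min dark dye load, 20-min compound pretreatment. Signal: kinetic FluxOR fluorescence, 10 s baseline plus 110 s post-stimulus.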
KCNK9 block: KCNK9 potassium channel inhibitors, primary screen, HEK293 cells, thallium flux | Potassium channel subfamily K member 9 (Homo sapiens), Q9NPC2 | FluxOR thallium flux fluorescence; active compounds read low | B-score at 10 µM | actives 1.2% (n = 310,000);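 active = ratio B-score over 3 SD below the library mean, with starting fluorescence within 5 SD of its mean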;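 note: negative B-score means less thallium flux so channel inhibition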
KCNK3 inh: human KCNK3 channel inhibitors, primary screen, CHO cells, FluxOR thallium flux, B-score. B-score at 10 µM. actives 0.84% (n = 340,000). FluxOR fluorescence; active compounds read low. AID 602410, 2012;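 active = B-score under library mean minus 4 SD, starting fluorescence ratio at most library mean plus 5 SD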;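 note: more negative B-score means stronger inhibition of thallium flux through KCNK3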
Target sequence (O14649 whole entry, looked up): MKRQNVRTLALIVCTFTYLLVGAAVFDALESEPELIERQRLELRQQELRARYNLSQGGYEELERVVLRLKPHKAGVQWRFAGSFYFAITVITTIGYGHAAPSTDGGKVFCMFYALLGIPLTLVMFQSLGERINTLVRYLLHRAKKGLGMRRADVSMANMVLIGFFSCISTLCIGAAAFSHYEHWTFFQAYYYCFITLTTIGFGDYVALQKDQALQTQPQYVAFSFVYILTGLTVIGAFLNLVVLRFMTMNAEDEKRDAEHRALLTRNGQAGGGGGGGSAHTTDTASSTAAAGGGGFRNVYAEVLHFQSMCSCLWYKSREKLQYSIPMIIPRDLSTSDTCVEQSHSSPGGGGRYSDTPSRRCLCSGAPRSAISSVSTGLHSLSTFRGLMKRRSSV
KCNQ1 block val: KCNQ1 potassium channel inhibitors, confirmation, cell-based, Tl flux, duplicate; shares compounds with KCNQ1 block; KCNQ1 cell line, FluxOR thallium flux fluorescence; inhibition, % at 10 µM; actives 93% (n = 1,600); AID 588353, 2011;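 active = primary screen active, with duplicate mean exceeding buffer control mean plus 3 SD of buffer wells, cut at about 28% in these data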;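 note: 0% = buffer control ratio and 100% = XE991 inhibitor control ratio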
CHO KCNQ1 ctr: thallium flux effects in parental CHO cells, counter-screen for KCNQ1 inhibitor project, cell-based, Tl flux. fluorescence ratio (Tl flux) at 10 µM. parental CHO-K1, FluxOR thallium flux fluorescence ratio; active compounds read low; zero means no signal rise above baseline. actives 21% (n = 1,600). shares compounds with KCNQ1 block;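 active = mean of duplicate thallium-flux fluorescence ratios in parental host cells more than 5 SD below the buffer control mean, cut at about 0.38 in these data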;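 note: ratio is peak minus minimum fluorescence divided by baseline fluorescence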
KCNQ1 ephys val: KCNQ1 channel inhibitors, confirmation, orthogonal assay, cell-based, automated electrophysiology; shares compounds with KCNQ1 block; KCNQ1-CHO cells, automated patch clamp current; calls only at 10 µM; actives 20% (n = 490); AID 624120, 2012;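 active = KCNQ1 current drop exceeding 3 SD of negative control wells, seen in both duplicate runs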;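 note: steady state current during a 2 s step from -80 to +40 mV; negative values mean current inhibition and positive values mean potentiation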
KCNQ2 inh: KCNQ2 channel inhibition, selectivity assay for KCNQ1 inhibitor project, cell-based; inhibition, % at 10 µM; AID 651746, 2012; KCNQ2 cells, FluxOR thallium flux fluorescence; actives 71% (n = 1,600); shares compounds with KCNQ1 block;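 active = mean percent inhibition of the KCNQ2 thallium signal more than 5 SD above the buffer-only control wells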;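 note: KCNQ2 expressed in CHO cells; 0% = buffer control wells and 100% = XE-991 inhibitor control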
KCNQ1-KCNE1 inh: KCNQ1/KCNE1 channel inhibition, selectivity assay for KCNQ1 inhibitor project, CHO-K1 cells, thallium flux, FluxOR | shares compounds with KCNQ1 block | FluxOR thallium flux fluorescence | inhibition, % at 10 µM | actives 77% (n = 1,600) | AID 652147, 2013;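 active = mean percent inhibition of duplicate wells above the buffer-only control mean plus 3 SD of those controls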;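 note: 0% = buffer only wells and 100% = XE-991 inhibitor control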
Active calls of the source: *; i = inactive; x = no result given; + = active, no number. A selection: hits, their analogues and other compounds. The true share with any hit is near 3.7%.

SMILES	Kir21 inh	KCNQ1 block	hERG protect	KCNQ1 act	KCNK9 block	KCNK3 inh	KCNQ1 block val	CHO KCNQ1 ctr	KCNQ2 inh	KCNQ1-KCNE1 inh	others
CCOC(=O)[C@H]1[C@H]2COc3ccc(OC)cc3[C@@H]2N2C(=O)CN(Cc3ccc(OC)cc3)C(=O)[C@@]12C	x	x	x	x	x	i	x	x	x	x
Cn1nc(C(C)(C)C)cc1C(=O)NCc1cc(F)cc2c1OCOC2	0.7	7*	-25	i	i	i	94*	0.45	82%*	34%*	KCNQ1 ephys val=+
COc1ccc(CCNc2cc(C)nc3c(-c4ccccc4)cnn23)cc1OC	-0.03	i	-1	i	i	i	x	x	x	x
CCOC(=O)c1cc(=O)n2c(nc3ccccc32)[nH]1	-0.98	i	-12	i	i	i	x	x	x	x
O=C1N(Cc2cccc(Cl)c2)C[C@@H]2C[C@@H](c3cccn3-c3ccccn3)N3CCC[C@@]123	-3.4	6*	-11	i	i	i	65*	0.5	63%*	46%*
O=C(O)CCNS(=O)(=O)c1cccc2nsnc12	x	x	x	x	x	i	x	x	x	x
N#Cc1c(Cl)nsc1NC(=O)c1ccccc1	0.47	6*	-29	i	i	i	0	0.53	i	i
CN(C(=O)c1cccc(NC(=O)Cc2cccc([N+](=O)[O-])c2)c1)C1CCCC1	x	x	x	x	x	i	x	x	x	x
Cc1ccc(C)c(CN2CCC(CNC(=O)Nc3ccc(F)c(Cl)c3)CC2)c1	-3.8	7*	-17	i	i	i	58*	0.43	i	42%*
CCN(C[C@H]1N[C@@](CC)(C(=O)OC)[C@H]2C(=O)N(C)C(=O)[C@@H]12)C(=O)C1CCCCC1	x	x	x	x	x	i	x	x	x	x
CCOC(=O)C1CCN(S(=O)(=O)c2ccc3c(c2)CCN3C(=O)C2CCC2)CC1	-0.45	i	-14	i	i	i	x	x	x	x
Cn1nc(C(C)(C)C)cc1NC(=O)Nc1ccc(Cl)cc1	1.9	7*	-17	i	i	i	83*	0.46	i	i
Cc1ccc(Oc2ccccc2NC(=O)CSCC(=O)Nc2cc(C)on2)cc1	-3.9	i	-19	i	i	i	x	x	x	x
O=C(Nc1cccnc1)Nc1ccc(F)c(Cl)c1	0.71	6*	-19	i	i	i	0	0.56	i	i
CC(C)c1ccc(-c2cc(C(=O)N3CCOCC3)c3cc(Br)ccc3n2)cc1	-0.56	6*	-12	i	i	i	40*	0.43	131%*	i
COc1cccc(COC(=O)c2c(C)nn(-c3ccccc3)c2Cl)c1OC	0.17	7*	-9	i	i	i	114*	0.42	116%*	99%*	KCNQ1 ephys val=i
N#Cc1c(N)nc(SCC(=O)C23CC4CC(CC(C4)C2)C3)c(C#N)c1-c1ccc(Cl)cc1	-0.42	i	-8	i	i	i	x	x	x	x
Cc1cccc(-c2c3c(=O)n(C)c(=O)n(C)c3cn2-c2ccc(O)cc2)c1	0.09	6*	-15	i	i	i	76*	0.49	i	96%*
Cc1cccc(NC(=O)COc2ccccc2C(=O)NC(C)c2ccccc2)c1 (stereo unspecified)	0.02	7*	-7	i	i	i	130*	0.4	i	190%*
C=CCNc1nc2ccccc2nc1NS(=O)(=O)c1ccc(Br)cc1	0.73	7*	-3	i	i	i	70*	0.51	59%*	i
c1ccc(-c2noc(-c3ccccc3-c3ccccc3)n2)cc1	0.41	7*	-8	i	i	i	133*	0.4	115%*	194%*	KCNQ1 ephys val=i
CCc1ccc(CNC(=O)c2cc3c(C)nc4ccccc4c3o2)cc1	0.6	8*	-20	i	i	i	140*	0.25*	113%*	+
Fc1ccc(F)c(NC(=S)NCCc2ccccc2)c1	-0.82	7*	-5	i	i	i	53*	0.56	81%*	71%*
Cc1nnc(NC(=O)c2ccc(S(=O)(=O)C(F)F)cc2)s1	-0.03	i	-7	i	i	i	x	x	x	x
CC(=O)c1cccc(S(=O)(=O)Nc2ccc3nc(C)sc3c2)c1	-0.08	i	-14	i	i	i	x	x	x	x
COc1ccc(OC)c(NC(=O)COC(=O)CCc2nc3ccccc3c(=O)[nH]2)c1	x	x	x	x	x	i	x	x	x	x
